In ChEMBL document CHEMBL1140697, “Synthesis and evaluation in monkey of two sensitive 11C-labeled aryloxyanilide ligands for imaging brain peripheral benzodiazepine receptors in vivo” (J Med Chem, 2008):

Experiments:
[1] = molecular target: Alpha-2A adrenergic receptor (Homo sapiens) (UniProt P08913); assay: Binding affinity to adrenergic alpha-2A at 10 uM; conditions: tested as the 11C-labelled form
Outline: (§1)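 Run through the NIMH Psychoactive Drug Screening Program (PDSP) broad receptor screen. The test ligand was used at 10 µM, and the read-out was percent displacement of the reference radioligand from each site.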

[2] = molecular target: Sodium-dependent serotonin transporter (Homo sapiens) (UniProt P31645); assay: Binding affinity to SERT receptor at 10 uM; conditions: tested as the 11C-labelled form; outline: as §1
[3] = molecular target: D(4) dopamine receptor (Homo sapiens) (UniProt P21917); assay: Binding affinity to dopamine receptor D4 at 10 uM; conditions: tested as the 11C-labelled form; outline: as §1
[4] = molecular target: Histamine H1 receptor (Homo sapiens) (UniProt P35367); assay: Binding affinity to histamine H1 receptor at 10 uM; conditions: tested as the 11C-labelled form; outline: as §1
Histamine H1 receptor (Homo sapiens), sequence (P35367 whole entry): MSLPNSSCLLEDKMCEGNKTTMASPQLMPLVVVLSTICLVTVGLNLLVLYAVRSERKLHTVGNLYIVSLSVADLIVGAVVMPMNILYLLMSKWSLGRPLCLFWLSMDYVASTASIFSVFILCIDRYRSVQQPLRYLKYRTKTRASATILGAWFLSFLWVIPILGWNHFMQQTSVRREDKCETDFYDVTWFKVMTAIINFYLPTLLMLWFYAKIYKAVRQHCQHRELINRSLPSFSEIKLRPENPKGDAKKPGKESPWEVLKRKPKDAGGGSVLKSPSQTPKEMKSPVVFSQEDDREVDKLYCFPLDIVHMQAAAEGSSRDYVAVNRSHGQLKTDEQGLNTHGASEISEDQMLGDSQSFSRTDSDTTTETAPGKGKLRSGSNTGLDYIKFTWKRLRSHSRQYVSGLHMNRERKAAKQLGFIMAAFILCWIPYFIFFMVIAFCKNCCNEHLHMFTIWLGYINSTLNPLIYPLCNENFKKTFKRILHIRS

[5] = molecular target: 5-hydroxytryptamine receptor 5A (Homo sapiens) (UniProt P47898); assay: Binding affinity to 5HT5A at 10 uM; conditions: tested as the 11C-labelled form; outline: as §1
[6] = molecular target: D(1A) dopamine receptor (Homo sapiens) (UniProt P21728); assay: Binding affinity to dopamine receptor D1 at 10 uM; conditions: tested as the 11C-labelled form; outline: as §1
D(1A) dopamine receptor (Homo sapiens), sequence (P21728 whole entry): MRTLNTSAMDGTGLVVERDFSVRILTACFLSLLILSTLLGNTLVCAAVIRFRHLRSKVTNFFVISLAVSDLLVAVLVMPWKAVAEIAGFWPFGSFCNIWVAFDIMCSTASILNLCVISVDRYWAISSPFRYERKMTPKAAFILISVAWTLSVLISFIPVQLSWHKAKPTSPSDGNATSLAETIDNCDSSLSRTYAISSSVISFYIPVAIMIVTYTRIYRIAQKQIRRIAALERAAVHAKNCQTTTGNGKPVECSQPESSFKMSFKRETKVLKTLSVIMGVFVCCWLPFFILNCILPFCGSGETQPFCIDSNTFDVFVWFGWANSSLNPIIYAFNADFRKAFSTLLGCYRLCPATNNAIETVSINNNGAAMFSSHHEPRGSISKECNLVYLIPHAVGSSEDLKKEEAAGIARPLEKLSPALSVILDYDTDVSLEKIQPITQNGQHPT

[7] = molecular target: 5-hydroxytryptamine receptor 6 (Homo sapiens) (UniProt P50406); assay: Binding affinity to 5HT6 at 10 uM; conditions: tested as the 11C-labelled form; outline: as §1
5-hydroxytryptamine receptor 6 (Homo sapiens), sequence (P50406 whole entry): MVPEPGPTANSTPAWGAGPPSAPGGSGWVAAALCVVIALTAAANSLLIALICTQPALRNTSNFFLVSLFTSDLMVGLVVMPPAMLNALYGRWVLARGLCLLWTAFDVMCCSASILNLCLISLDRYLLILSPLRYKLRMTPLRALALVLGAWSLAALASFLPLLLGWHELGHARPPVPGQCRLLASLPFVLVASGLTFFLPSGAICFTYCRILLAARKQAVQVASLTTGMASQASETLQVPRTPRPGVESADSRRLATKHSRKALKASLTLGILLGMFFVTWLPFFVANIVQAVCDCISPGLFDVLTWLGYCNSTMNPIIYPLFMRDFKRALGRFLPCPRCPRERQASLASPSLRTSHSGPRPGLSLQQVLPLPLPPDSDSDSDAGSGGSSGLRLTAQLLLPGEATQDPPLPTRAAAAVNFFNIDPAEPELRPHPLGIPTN

[8] = molecular target: 5-hydroxytryptamine receptor 1E (Homo sapiens) (UniProt P28566); assay: Binding affinity to 5HT1E at 10 uM; conditions: tested as the 11C-labelled form; outline: as §1
[9] = molecular target: Alpha-1B adrenergic receptor (Homo sapiens) (UniProt P35368); assay: Binding affinity to adrenergic alpha-1B at 10 uM; conditions: tested as the 11C-labelled form; outline: as §1
[10] = molecular target: 5-hydroxytryptamine receptor 1D (Homo sapiens) (UniProt P28221); assay: Binding affinity to 5HT1D at 10 uM; conditions: tested as the 11C-labelled form; outline: as §1
[11] = molecular target: Beta-3 adrenergic receptor (Homo sapiens) (UniProt P13945); assay: Binding affinity to adrenergic beta-3 at 10 uM; conditions: tested as the 11C-labelled form; outline: as §1
Beta-3 adrenergic receptor (Homo sapiens), sequence (P13945 whole entry, looked up): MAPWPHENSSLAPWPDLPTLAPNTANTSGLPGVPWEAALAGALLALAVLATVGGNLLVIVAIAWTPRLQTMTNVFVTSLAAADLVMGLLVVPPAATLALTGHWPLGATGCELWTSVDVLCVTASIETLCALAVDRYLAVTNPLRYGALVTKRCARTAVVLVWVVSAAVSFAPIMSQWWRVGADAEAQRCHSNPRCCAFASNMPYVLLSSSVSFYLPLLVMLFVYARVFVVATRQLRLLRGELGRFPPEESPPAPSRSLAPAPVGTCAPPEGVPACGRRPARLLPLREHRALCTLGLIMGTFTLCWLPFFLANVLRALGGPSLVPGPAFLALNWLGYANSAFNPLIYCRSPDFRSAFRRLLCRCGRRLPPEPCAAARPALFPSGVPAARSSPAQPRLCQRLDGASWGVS

[12] = molecular target: Sodium-dependent noradrenaline transporter (Homo sapiens) (UniProt P23975); assay: Binding affinity to NET receptor at 10 uM; conditions: tested as the 11C-labelled form; outline: as §1
[13] = molecular target: Muscarinic acetylcholine receptor M5 (Homo sapiens) (UniProt P08912); assay: Binding affinity to muscarinic receptor M5 receptor at 10 uM; conditions: tested as the 11C-labelled form; outline: as §1
[14] = molecular target: 5-hydroxytryptamine receptor 1B (Homo sapiens) (UniProt P28222); assay: Binding affinity to 5HT1B at 10 uM; conditions: tested as the 11C-labelled form; outline: as §1
[15] = molecular target: 5-hydroxytryptamine receptor 2B (Homo sapiens) (UniProt P41595); assay: Binding affinity to 5HT2B at 10 uM; conditions: tested as the 11C-labelled form; outline: as §1
[16] = molecular target: Histamine H4 receptor (Homo sapiens) (UniProt Q9H3N8); assay: Binding affinity to histamine H4 receptor at 10 uM; conditions: tested as the 11C-labelled form; outline: as §1
[17] = molecular target: 5-hydroxytryptamine receptor 2A (Homo sapiens) (UniProt P28223); assay: Binding affinity to 5HT2A at 10 uM; conditions: tested as the 11C-labelled form; outline: as §1
[18] = molecular target: D(2) dopamine receptor (Homo sapiens) (UniProt P14416); assay: Binding affinity to dopamine receptor D2 at 10 uM; conditions: tested as the 11C-labelled form; outline: as §1
D(2) dopamine receptor (Homo sapiens), sequence (P14416 whole entry): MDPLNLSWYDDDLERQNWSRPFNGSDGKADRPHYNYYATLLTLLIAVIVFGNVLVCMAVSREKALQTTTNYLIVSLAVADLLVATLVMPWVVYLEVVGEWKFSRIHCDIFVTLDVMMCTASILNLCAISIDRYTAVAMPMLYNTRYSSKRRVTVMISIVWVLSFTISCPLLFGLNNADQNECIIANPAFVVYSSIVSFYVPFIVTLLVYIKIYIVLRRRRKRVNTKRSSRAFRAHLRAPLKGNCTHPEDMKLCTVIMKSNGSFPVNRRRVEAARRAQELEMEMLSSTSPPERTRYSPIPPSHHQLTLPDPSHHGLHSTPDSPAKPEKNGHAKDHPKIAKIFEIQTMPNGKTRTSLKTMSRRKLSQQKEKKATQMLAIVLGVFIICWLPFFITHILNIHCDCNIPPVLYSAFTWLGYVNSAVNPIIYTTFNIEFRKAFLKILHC

[19] = molecular target: Beta-2 adrenergic receptor (Homo sapiens) (UniProt P07550); assay: Binding affinity to adrenergic beta-2 at 10 uM; conditions: tested as the 11C-labelled form; outline: as §1
[20] = molecular target: 5-hydroxytryptamine receptor 2C (Homo sapiens) (UniProt P28335); assay: Binding affinity to 5HT2C at 10 uM; conditions: tested as the 11C-labelled form; outline: as §1
[21] = molecular target: Muscarinic acetylcholine receptor M2 (Homo sapiens) (UniProt P08172); assay: Binding affinity to muscarinic receptor M2 receptor at 10 uM; conditions: tested as the 11C-labelled form; outline: as §1
[22] = molecular target: 5-hydroxytryptamine receptor 3A (Homo sapiens) (UniProt P46098); assay: Binding affinity to 5HT3 at 10 uM; conditions: tested as the 11C-labelled form; outline: as §1
5-hydroxytryptamine receptor 3A (Homo sapiens), sequence (P46098 whole entry): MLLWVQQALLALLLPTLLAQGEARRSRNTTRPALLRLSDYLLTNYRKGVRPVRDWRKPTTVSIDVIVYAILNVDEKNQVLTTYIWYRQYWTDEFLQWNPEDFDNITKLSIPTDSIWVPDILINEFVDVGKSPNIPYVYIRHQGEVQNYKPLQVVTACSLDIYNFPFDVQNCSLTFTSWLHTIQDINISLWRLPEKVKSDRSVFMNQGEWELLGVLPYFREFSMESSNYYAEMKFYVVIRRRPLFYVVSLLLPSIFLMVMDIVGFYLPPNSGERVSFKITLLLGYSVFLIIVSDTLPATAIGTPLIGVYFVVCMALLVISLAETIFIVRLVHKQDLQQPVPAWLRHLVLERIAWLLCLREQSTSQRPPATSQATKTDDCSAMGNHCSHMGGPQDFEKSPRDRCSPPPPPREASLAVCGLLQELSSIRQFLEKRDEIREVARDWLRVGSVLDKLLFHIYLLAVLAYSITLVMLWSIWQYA

[23] = molecular target: Sodium-dependent dopamine transporter (Homo sapiens) (UniProt Q01959); assay: Binding affinity to DAT receptor at 10 uM; conditions: tested as the 11C-labelled form; outline: as §1
Sodium-dependent dopamine transporter (Homo sapiens), sequence (Q01959 whole entry): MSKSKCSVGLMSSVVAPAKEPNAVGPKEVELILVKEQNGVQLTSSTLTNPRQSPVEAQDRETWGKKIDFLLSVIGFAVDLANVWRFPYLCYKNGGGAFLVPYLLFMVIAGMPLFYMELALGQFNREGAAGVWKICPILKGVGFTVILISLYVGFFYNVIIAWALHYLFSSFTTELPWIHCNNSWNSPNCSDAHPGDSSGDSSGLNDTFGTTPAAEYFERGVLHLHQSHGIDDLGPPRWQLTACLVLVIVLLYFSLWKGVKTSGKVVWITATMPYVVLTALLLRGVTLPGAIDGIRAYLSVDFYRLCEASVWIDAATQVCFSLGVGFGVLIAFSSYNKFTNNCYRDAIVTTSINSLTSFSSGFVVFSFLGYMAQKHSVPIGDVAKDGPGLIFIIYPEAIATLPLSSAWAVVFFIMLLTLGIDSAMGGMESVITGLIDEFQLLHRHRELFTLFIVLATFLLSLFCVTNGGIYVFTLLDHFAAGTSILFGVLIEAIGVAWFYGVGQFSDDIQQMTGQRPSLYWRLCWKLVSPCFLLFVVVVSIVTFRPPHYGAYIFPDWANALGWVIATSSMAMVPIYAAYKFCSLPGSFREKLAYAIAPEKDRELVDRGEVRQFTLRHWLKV

[24] = molecular target: Alpha-2C adrenergic receptor (Homo sapiens) (UniProt P18825); assay: Binding affinity to adrenergic alpha-2C at 10 uM; conditions: tested as the 11C-labelled form; outline: as §1
[25] = molecular target: Beta-1 adrenergic receptor (Homo sapiens) (UniProt P08588); assay: Binding affinity to adrenergic […] at 10 uM; conditions: tested as the 11C-labelled form; outline: as §1
[26] = molecular target: Histamine H2 receptor (Homo sapiens) (UniProt P25021); assay: Binding affinity to histamine H2 receptor at 10 uM; conditions: tested as the 11C-labelled form; outline: as §1
[27] = molecular target: Histamine H3 receptor (Homo sapiens) (UniProt Q9Y5N1); assay: Binding affinity to histamine H3 receptor at 10 uM; conditions: tested as the 11C-labelled form; outline: as §1
[28] = molecular target: D(3) dopamine receptor (Homo sapiens) (UniProt P35462); assay: Binding affinity to dopamine receptor D3 at 10 uM; conditions: tested as the 11C-labelled form; outline: as §1
[29] = molecular target: Alpha-2B adrenergic receptor (Homo sapiens) (UniProt P18089); assay: Binding affinity to adrenergic alpha-2B at 10 uM; conditions: tested as the 11C-labelled form; outline: as §1
Alpha-2B adrenergic receptor (Homo sapiens), sequence (P18089 whole entry): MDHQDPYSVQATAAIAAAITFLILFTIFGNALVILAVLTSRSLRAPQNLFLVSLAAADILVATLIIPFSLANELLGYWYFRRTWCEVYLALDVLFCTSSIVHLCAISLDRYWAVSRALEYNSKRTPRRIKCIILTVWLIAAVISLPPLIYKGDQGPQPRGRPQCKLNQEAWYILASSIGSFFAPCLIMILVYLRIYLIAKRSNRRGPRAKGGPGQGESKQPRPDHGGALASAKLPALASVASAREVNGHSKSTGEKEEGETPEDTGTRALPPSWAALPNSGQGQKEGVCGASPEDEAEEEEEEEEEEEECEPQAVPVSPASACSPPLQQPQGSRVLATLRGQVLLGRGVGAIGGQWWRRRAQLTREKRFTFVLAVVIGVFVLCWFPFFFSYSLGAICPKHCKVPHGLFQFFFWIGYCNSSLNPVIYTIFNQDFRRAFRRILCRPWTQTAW

[30] = molecular target: Alpha-1A adrenergic receptor (Homo sapiens) (UniProt P35348); assay: Binding affinity to adrenergic alpha-1A at 10 uM; conditions: tested as the 11C-labelled form; outline: as §1
[31] = molecular target: 5-hydroxytryptamine receptor 7 (Homo sapiens) (UniProt P34969); assay: Binding affinity to 5HT7 at 10 uM; conditions: tested as the 11C-labelled form; outline: as §1
5-hydroxytryptamine receptor 7 (Homo sapiens), sequence (P34969 whole entry): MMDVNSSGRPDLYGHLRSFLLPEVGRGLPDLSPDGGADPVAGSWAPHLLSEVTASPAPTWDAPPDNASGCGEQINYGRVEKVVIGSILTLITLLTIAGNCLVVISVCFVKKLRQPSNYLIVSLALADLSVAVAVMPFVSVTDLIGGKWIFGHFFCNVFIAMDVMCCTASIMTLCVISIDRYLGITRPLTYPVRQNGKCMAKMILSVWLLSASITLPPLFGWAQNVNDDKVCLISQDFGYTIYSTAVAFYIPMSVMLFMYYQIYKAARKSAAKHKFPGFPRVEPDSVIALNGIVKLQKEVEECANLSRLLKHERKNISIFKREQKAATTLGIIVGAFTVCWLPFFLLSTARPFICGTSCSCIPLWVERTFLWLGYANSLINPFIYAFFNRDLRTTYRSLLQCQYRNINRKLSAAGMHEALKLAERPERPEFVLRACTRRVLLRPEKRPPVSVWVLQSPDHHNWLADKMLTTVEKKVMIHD

[32] = molecular target: 5-hydroxytryptamine receptor 1A (Homo sapiens) (UniProt P08908); assay: Binding affinity to 5HT1A at 10 uM; conditions: tested as the 11C-labelled form; outline: as §1
[33] = Binding affinity to PBR in rhesus monkey mitochondrial tissue; design: species or system Macaca mulatta
Outline: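 Mitochondrial fractions (rat, rhesus monkey or human) were incubated with [³H]PK 11195 (0.38 nM final) and eight test-ligand concentrations for 2 h at 4 °C. Samples were filtered on PEI-presoaked GF/B filters, washed with ice-cold buffer and counted. Nonspecific binding was taken at the top inhibitor level (0.1–0.3 µM). Triplicate curves were run in two independent experiments. IC₅₀ was converted to K_i by Cheng–Prusoff, using K_D from homologous PK 11195 displacement.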

[34] = Lipophilicity, log D of the compound; type: physicochemical; conditions: octanol/water
Outline: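 The ¹¹C-ligand (~300 µCi) in saline with 5% ethanol was mixed with sodium phosphate buffer (0.15 M, pH 7.4). Six 1 mL aliquots were each vortexed 1 min with buffer-pre-equilibrated n-octanol, centrifuged 1 min, and 200 µL of each phase was γ-counted. Aqueous counts were corrected by radio-HPLC for the unchanged fraction. LogD = log(cpm octanol/corrected cpm aqueous); mean ± SD of six determinations.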

[35] = molecular target: GABA A receptor alpha-6/beta-2/gamma-2 (Homo sapiens, UniProt P18507+P47870+Q16445); assay: Binding affinity to GABA alpha-6-beta-2-gamma-2 receptor; type: protein-complex assay
Outline: (§2)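 K_i values at central benzodiazepine (GABA_A) receptor subtypes were determined in radioligand binding assays within the NIMH PDSP screen.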

Translocator protein [36] = molecular target: Translocator protein (Rattus norvegicus, UniProt P16257); assay: Binding affinity to PBR in Sprague-Dawley rat mitochondrial tissue
Brain = assay: Biodistribution in rat brain at 0.472 mCi, iv after 30 mins; type: ADME, organism-based; conditions: in vivo, 0.5 h
[37] = Stability in Sprague-Dawley rat brain after 2 hrs; type: ADME, tissue-based; conditions: read-out: Stability
Outline: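 The radioligand was incubated with rat brain homogenate in saline for 2 h at 37 °C. The percentage of unchanged radioligand was then determined by radio-HPLC.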

Plasma [38] = assay: Drug level in rhesus monkey plasma assessed as cell distribution; type: ADME, cell-free, Macaca mulatta
[39] = molecular target: GABA A receptor alpha-5/beta-3/gamma-2 (Rattus norvegicus, UniProt P18508+P19969+P63079); assay: Binding affinity to GABA alpha-5-beta-2-gamma-2 receptor; type: protein-complex assay, Homo sapiens; outline: as §2
Plasma [40] = assay: Biodistribution in rat plasma at 2.34 mCi, iv after 30 mins; type: ADME, organism-based; conditions: in vivo, 0.5 h
Outline: (§3)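 Rats received the ¹¹C-radioligand iv with varying carrier mass (µg/kg) and were sampled 30 min later. Plasma and brain homogenate were extracted into acetonitrile and analysed by reverse-phase radio-HPLC (C18; MeOH/H₂O/Et₃N, 1.5 mL/min), reporting % radioactivity as unchanged radioligand. Extraction recovery was recorded. Replicate HPLC analyses were run on one sample per rat.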

[41] = molecular target: GABA A receptor alpha-2/beta-2/gamma-2 (Homo sapiens, UniProt P18507+P47869+P47870); assay: Binding affinity to GABA alpha-2-beta-2-gamma-2 receptor; type: protein-complex assay; outline: as §2
Rattus norvegicus = assay: Biodistribution in rat urine at 2.34 mCi, iv after 30 mins; type: ADME, organism-based; conditions: in vivo, 0.5 h
[42] = molecular target: Kappa-type opioid receptor (Homo sapiens, UniProt P41145); assay: Binding affinity to kappa opioid receptor
Kappa-type opioid receptor, sequence (P41145 whole entry): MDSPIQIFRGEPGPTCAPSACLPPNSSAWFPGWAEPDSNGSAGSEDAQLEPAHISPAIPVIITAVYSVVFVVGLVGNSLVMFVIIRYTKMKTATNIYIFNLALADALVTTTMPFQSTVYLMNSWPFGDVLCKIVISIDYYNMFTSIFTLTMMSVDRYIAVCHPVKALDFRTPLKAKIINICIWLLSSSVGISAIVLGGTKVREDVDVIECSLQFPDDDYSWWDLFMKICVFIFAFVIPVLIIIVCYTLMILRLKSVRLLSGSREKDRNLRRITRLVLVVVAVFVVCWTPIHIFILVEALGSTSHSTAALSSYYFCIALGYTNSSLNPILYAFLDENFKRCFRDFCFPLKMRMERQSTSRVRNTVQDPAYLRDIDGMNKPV

[43] = Stability in monkey whole blood >30 mins; type: ADME, tissue-based, Macaca mulatta; conditions: rhesus monkey, read-out: Stability
Outline: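 The radioligand was incubated with monkey blood for >30 min. Radioactivity extracted from the plasma was analysed by radio-HPLC to give the percentage of unchanged radioligand, reported as mean ± SD.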

[44] = Stability in sodium phosphate buffer at pH 7.4 after 2.5 hrs; type: physicochemical; conditions: read-out: Stability
Outline: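 Radioligand stored in 0.15 M sodium phosphate buffer, pH 7.4, for 2.5 h; radiochemical stability measured by radio-HPLC as percent of radioactivity remaining as unchanged radioligand; n = 4.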

Plasma [45] = assay: Biodistribution in rat plasma at 0.472 mCi, iv after 30 mins; type: ADME, organism-based; conditions: in vivo, 0.5 h; outline: as §3
[46] = molecular target: GABA A receptor alpha-1/beta-1/gamma-2 (Homo sapiens, UniProt P14867+P18505+P18507); assay: Binding affinity to GABA alpha-1-beta-1-gamma-2 receptor; type: protein-complex assay; outline: as §2
Translocator protein [47] = molecular target: Translocator protein (Homo sapiens, UniProt P30536); assay: Binding affinity to PBR in human mitochondrial tissue
Translocator protein (Homo sapiens, UniProt P30536), sequence (P30536 whole entry): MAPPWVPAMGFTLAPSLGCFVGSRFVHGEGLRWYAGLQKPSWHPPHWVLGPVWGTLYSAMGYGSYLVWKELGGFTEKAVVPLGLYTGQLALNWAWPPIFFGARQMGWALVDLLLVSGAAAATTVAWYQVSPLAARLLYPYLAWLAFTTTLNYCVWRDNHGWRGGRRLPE

[48] = Biodistribution in rhesus monkey plasma free fraction of blood; type: ADME, organism-based, Macaca mulatta
Plasma [49] = assay: Drug level in rhesus monkey plasma; type: ADME, cell-free, Macaca mulatta

COc1ccccc1CN(C(C)=O)c1cnccc1Oc1ccccc1
Activity [1]: < 50% | Activity [2]: < 50% | Activity [3]: < 50% | Activity [4]: < 50% | Activity [5]: < 50% | Activity [6]: < 50% | Activity [7]: < 50% | Activity [8]: < 50% | Activity [9]: < 50% | Activity [10]: < 50% | Activity [11]: < 50% | Activity [12]: < 50% | Activity [13]: < 50% | Activity [14]: < 50% | Activity [15]: < 50% | Activity [16]: < 50% | Activity [17]: < 50% | Activity [18]: < 50% | Activity [19]: < 50% | Activity [20]: < 50% | Activity [21]: < 50% | Activity [22]: < 50% | Activity [23]: < 50% | Activity [24]: < 50% | Activity [25]: < 50% | Activity [26]: < 50% | Activity [27]: < 50% | Activity [28]: < 50% | Activity [29]: < 50% | Activity [30]: < 50% | Activity [31]: < 50% | Activity [32]: < 50%

CC[C@H](C)N([11CH3])C(=O)c1cc2ccccc2c(-c2ccccc2Cl)n1
Ki [33]: 4.35 nM | logD [34]: 3.97

CC(=O)N(Cc1ccccc1O[11CH3])c1cnccc1Oc1ccccc1
Ki [35]: > 10000 nM | Ki (Translocator protein [36]): 0.68 nM | Drug uptake (Brain): 97.6% | remaining at 2 h [37]: 99.8% | Drug uptake (Plasma [38]): 66.8% | Ki [39]: > 10000 nM | Drug uptake (Plasma [40]): 2.4% | Ki [41]: > 10000 nM | Drug uptake (Rattus norvegicus): 0.39% | Ki [42]: 2200 nM | remaining at 0.5 h [43]: 95.8% | remaining at 2.5 h [44]: 99% | Drug uptake (Plasma [45]): 4.2% | Ki [33]: 0.944 nM | Ki [46]: > 10000 nM | Ki (Translocator protein [47]): 2.47 nM | fraction unbound [48]: 0.056 | Drug uptake (Plasma [49]): 33.2% | logD [34]: 3.01
